Reference: ChEMBL document CHEMBL1147690, “A cassette-dosing approach for improvement of oral bioavailability of dual TACE/MMP inhibitors” (Bioorg Med Chem Lett, 2006)
pIC50, pKi: −log10 of the molar value.

How the values were obtained:
[1] = target: T1, Disintegrin and metalloproteinase domain-containing protein 17 (Homo sapiens, UniProt P78536); experiment: Inhibition of LPS/interferon gamma-stimulated TNFalpha release from HPBMC; format: functional
[2] = target: T1, Disintegrin and metalloproteinase domain-containing protein 17; experiment: Binding affinity to recombinant TACE
Stromelysin-1 = Stromelysin-1 (Homo sapiens, UniProt P08254); experiment: Binding affinity to recombinant MMP3
Chain of Stromelysin-1 (P08254 whole entry): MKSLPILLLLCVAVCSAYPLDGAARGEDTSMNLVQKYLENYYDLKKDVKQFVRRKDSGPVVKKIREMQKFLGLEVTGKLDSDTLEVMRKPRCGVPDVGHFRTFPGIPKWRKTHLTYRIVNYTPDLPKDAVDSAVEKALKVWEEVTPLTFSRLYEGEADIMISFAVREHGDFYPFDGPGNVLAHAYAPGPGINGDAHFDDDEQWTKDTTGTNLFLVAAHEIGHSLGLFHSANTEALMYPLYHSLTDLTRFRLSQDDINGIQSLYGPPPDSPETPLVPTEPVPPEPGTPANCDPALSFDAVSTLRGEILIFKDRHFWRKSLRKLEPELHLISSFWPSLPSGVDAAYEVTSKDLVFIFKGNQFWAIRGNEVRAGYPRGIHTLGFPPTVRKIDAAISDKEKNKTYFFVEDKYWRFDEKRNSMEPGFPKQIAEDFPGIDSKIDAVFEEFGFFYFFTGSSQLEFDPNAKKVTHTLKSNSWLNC
Procedure, shortened: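 Recombinant enzyme activity measured by a fluorimetric assay.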

Interstitial collagenase = target: T2, Interstitial collagenase (Homo sapiens, UniProt P03956); experiment: Binding affinity to recombinant MMP1
T2 sequence (P03956 whole entry): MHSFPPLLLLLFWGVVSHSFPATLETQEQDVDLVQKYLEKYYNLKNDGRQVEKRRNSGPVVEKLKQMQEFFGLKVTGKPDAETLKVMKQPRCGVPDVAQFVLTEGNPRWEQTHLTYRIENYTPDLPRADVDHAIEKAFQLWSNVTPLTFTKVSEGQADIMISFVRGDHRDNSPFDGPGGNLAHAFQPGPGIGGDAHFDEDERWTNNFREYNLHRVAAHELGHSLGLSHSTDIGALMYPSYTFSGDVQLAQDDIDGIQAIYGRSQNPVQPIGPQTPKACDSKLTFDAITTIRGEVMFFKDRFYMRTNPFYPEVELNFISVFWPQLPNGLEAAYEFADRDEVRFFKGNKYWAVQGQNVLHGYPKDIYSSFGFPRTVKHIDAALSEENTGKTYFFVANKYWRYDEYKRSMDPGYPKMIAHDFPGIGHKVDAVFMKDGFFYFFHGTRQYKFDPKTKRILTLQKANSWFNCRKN

Collagenase 3 = Collagenase 3 (Homo sapiens, UniProt P45452); experiment: Binding affinity to recombinant MMP13
[3] = Oral bioavailability in rat at 1 mg/kg, iv and 3 mg/kg, po; format: ADME, organism-based; conditions: in vivo
Procedure, shortened: (§1)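 Conscious, permanently cannulated rats (n = 4) were dosed with a five-compound cassette or a single compound. Dosing was 1 mg/kg iv into the femoral vein (30% N-methyl-2-pyrrolidone in PEG 200) and 3 mg/kg po by gavage (3% ethanol in corn oil), in the same animals with a 48 h washout. Femoral-artery plasma was sampled for 24 h (iv) or 7 h (po), acetonitrile-precipitated and analysed by HPLC/MS.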

[4] = Clearance in rat at 1 mg/kg, iv and 3 mg/kg, po; format: ADME, organism-based; conditions: in vivo; procedure, shortened: as §1
[5] = Volume of distribution in rat at 1 mg/kg, iv and 3 mg/kg, po; format: ADME, organism-based; conditions: in vivo, read-out: Vdss; procedure, shortened: as §1
Rattus norvegicus = experiment: Cmax in rat at 3 mg/kg, po normalized to 1 mg/kg; format: ADME, organism-based; set-up: dose 3 mg/kg, route oral; conditions: in vivo; procedure, shortened: as §1

T1 sequence (P78536 whole entry, the tested form may be a part): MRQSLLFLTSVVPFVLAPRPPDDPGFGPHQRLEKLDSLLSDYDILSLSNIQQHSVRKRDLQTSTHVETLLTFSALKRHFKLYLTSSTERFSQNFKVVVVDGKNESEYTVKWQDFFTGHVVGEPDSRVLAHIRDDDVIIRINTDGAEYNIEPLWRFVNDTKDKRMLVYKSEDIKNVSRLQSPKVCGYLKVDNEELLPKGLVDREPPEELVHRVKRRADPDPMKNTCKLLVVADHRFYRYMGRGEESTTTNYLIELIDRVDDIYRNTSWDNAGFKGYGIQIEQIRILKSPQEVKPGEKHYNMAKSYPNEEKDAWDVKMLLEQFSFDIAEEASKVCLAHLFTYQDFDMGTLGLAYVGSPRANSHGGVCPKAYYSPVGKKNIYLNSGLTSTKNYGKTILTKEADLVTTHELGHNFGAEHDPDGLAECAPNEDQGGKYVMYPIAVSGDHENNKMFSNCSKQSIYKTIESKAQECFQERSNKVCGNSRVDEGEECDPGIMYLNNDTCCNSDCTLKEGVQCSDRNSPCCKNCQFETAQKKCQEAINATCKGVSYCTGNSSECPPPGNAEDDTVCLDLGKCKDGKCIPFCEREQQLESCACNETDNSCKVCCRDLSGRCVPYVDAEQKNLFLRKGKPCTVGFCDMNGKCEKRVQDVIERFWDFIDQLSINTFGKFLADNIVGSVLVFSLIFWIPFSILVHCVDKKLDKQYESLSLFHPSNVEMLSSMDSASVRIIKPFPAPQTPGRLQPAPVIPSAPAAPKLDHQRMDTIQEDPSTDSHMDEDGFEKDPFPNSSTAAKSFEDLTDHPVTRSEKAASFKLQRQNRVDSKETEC

SMILES	pIC50 [1]	pKi [2]	pKi (Stromelysin-1)	pKi (Interstitial collagenase)	pKi (Collagenase 3)	bioavailability [3] [%]	clearance [4] [mL/min/kg]	Vd [5] [L/kg]	Cmax (Rattus norvegicus) [nM]
CN1C(=O)N(C[C@H](C(=O)NO)[C@@H](CC2CCCC2)C(=O)N2CCCCC2)C(=O)C1(C)C	< 5.00	6.64							
COc1ccc([C@@H](C(=O)N2CCCCC2)[C@H](CO)C(=O)NO)cc1	< 5.00	7.18	6.52	6.67	7.26				
CC[C@H](C(=O)NO)[C@H](C(=O)N1CCCC[C@H]1C(=O)NC)c1ccc(OC)cc1	6.08	8.10	7.96	7.60	8.15				
CNC(=O)[C@@H](NC(=O)[C@H](c1ccc(OC)cc1)[C@H](CN1C(=O)N(C)C(C)(C)C1=O)C(=O)NO)C(C)(C)C	6.32	7.24	7.92	9.15	8.52				
CC[C@H](C(=O)NO)[C@H](C(=O)N1CCCC[C@H]1C(=O)NC)c1ccc(Cl)cc1	6.50	8.30		9.15	8.70	47.1	28.1	16.7	388.6
COc1ccc([C@@H](C(=O)N2CCCCC2)[C@H](CN2C(=O)N(C)C(C)(C)C2=O)C(=O)NO)cc1	< 5.00	6.49	6.73	7.08	7.72				
CNC(=O)[C@@H]1CCCCN1C(=O)[C@H](c1ccc(OC)cc1)[C@H](CO)C(=O)NO	< 5.00	8.10		7.64	8.00	8.4	23.2	1.06	38.1
CNC(=O)[C@@H](NC(=O)C(c1ccc(OC)cc1)C(CO)C(=O)NO)C(C)(C)C (single isomer, unassigned)	7.32			9.00	9.30	3.2	10	0.34	42.7
